From ChEMBL document CHEMBL1145935, “Novel sst(4)-selective somatostatin (SRIF) agonists. 4. Three-dimensional consensus structure by NMR” (J Med Chem, 2003)
Values joined by “and” are separate entries in the source; they are usually repeats but may differ in a detail not shown here. Identical values can stand only once.

Columns and labels:
[1] = biological target: Somatostatin receptor type 1 (Homo sapiens, UniProt P30872); test: Binding affinity towards human Somatostatin receptor type 1 using 125I-[Leu8,DTrp22,Tyr25]SRIF-28 as radioligand
Sequence of Somatostatin receptor type 1 (P30872 whole entry): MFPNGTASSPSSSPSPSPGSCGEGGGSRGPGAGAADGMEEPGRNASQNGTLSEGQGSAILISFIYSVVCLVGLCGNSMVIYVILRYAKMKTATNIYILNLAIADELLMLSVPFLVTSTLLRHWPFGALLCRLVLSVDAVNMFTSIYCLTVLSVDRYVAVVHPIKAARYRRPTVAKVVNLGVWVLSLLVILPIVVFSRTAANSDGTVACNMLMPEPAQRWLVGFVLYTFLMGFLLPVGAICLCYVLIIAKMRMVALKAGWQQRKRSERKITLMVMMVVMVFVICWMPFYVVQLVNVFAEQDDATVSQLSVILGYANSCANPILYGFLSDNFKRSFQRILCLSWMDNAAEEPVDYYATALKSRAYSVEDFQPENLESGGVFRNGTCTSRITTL
Method in brief: (§1)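 Competitive radioligand displacement on cloned somatostatin receptors, with non-selective 125I-[Leu8,DTrp22,Tyr25]SRIF-28 as the tracer. IC50 (nM) is taken from the displacement curves. Separate determinations are listed individually, or their number is given in parentheses.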

[2] = biological target: Somatostatin receptor type 4 (Homo sapiens, UniProt P31391); test: Binding affinity towards human Somatostatin receptor type 4 using 125I-[Leu8,DTrp22,Tyr25]SRIF-28 as radioligand
Sequence of Somatostatin receptor type 4 (P31391 whole entry): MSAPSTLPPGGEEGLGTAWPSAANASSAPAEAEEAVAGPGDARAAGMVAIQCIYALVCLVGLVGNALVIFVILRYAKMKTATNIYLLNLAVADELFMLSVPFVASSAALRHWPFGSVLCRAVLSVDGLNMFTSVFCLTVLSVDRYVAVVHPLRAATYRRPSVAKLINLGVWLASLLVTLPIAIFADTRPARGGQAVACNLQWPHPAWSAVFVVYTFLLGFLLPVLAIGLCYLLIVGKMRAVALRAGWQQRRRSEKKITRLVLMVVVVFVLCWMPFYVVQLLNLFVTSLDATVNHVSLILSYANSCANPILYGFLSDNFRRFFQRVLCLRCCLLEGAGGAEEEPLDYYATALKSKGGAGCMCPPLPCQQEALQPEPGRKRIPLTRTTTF

[3] = biological target: Somatostatin receptor type 5 (Homo sapiens, UniProt P35346); test: Binding affinity towards human Somatostatin receptor type 5 using 125I-[Leu8,DTrp22,Tyr25]SRIF-28 as radioligand; method in brief: as §1
Sequence of Somatostatin receptor type 5 (P35346 whole entry): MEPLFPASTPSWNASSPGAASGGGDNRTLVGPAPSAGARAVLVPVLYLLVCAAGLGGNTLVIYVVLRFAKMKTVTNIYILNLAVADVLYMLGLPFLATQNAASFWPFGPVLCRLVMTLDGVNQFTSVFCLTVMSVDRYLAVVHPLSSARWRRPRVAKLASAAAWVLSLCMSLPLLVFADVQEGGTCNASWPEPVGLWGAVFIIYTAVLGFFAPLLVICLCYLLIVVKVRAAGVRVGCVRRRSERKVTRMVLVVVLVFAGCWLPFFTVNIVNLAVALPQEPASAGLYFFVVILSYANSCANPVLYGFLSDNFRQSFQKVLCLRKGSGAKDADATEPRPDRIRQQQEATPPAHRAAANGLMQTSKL

[4] = biological target: Somatostatin receptor type 2 (Homo sapiens, UniProt P30874); test: Binding affinity towards human Somatostatin receptor type 2 using 125I-[Leu8,DTrp22,Tyr25]SRIF-28 as radioligand; method in brief: as §1
Sequence of Somatostatin receptor type 2 (P30874 whole entry): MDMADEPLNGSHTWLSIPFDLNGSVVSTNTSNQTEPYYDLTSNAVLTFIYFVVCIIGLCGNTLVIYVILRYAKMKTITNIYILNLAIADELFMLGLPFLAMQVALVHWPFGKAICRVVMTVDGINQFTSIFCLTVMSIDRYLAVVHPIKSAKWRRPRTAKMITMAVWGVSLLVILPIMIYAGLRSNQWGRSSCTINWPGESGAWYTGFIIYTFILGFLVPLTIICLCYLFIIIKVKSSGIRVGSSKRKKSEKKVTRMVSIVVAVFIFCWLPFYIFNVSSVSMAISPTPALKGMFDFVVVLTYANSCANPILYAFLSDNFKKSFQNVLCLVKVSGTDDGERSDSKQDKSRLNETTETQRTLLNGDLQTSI

[5] = biological target: Somatostatin receptor type 3 (Homo sapiens, UniProt P32745); test: Binding affinity towards human Somatostatin receptor type 3 using 125I-[Leu8,DTrp22,Tyr25]SRIF-28 as radioligand; method in brief: as §1
Sequence of Somatostatin receptor type 3 (P32745 whole entry): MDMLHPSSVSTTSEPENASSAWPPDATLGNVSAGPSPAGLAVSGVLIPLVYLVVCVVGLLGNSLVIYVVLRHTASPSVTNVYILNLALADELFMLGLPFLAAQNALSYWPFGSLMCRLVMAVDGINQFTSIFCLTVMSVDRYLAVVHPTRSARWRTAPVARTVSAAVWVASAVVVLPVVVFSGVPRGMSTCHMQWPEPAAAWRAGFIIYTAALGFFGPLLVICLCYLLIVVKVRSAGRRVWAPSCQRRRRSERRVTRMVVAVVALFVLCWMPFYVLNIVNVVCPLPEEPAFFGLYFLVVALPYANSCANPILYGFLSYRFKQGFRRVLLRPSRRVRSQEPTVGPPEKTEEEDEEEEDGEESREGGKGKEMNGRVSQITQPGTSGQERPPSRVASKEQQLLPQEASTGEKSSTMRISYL

SMILES	IC50 [1]	IC50 [2]	IC50 [3]	IC50 [4]	IC50 [5]
C[C@@H](O)[C@@H]1NC(=O)[C@H](CCCCN)NC(=O)[C@H](Cc2c[nH]c3ccccc23)NC(=O)N(C)[C@@H](C(=O)c2ccccc2)NC(=O)[C@@H](Cc2ccccc2)NC(=O)[C@@H](N)CSSC[C@@H](C(=O)O)NC(=O)[C@H](Cc2ccccc2)NC1=O (stereo in doubt)	> 10000 nM	5.4 nM	> 1000 nM	> 1000 nM	403 nM
C[C@@H](O)[C@@H]1NC(=O)[C@H](CCCCN)NC(=O)[C@H](Cc2c[nH]c3ccccc23)NC(=O)N(C)[C@H](C(=O)c2ccccc2)NC(=O)[C@H](Cc2ccccc2)NC(=O)[C@@H](N)CSSC[C@@H](C(=O)O)NC(=O)[C@H](Cc2ccccc2)NC1=O (stereo in doubt)	> 10000 nM	133 nM	> 1000 nM	> 1000 nM	725 nM
C[C@@H]1NC(=O)[C@H](Cc2ccccc2)NC(=O)[C@@H](N)CSSC[C@@H](C(=O)O)NC(=O)[C@H](C)NC(=O)[C@H]([C@@H](C)O)NC(=O)[C@H](CCCCN)NC(=O)[C@H](Cc2c[nH]c3ccccc23)NC1=O	> 10000 nM	–	> 1000 nM	> 10000 nM	> 10000 nM
C[C@@H]1NC(=O)[C@H](Cc2ccccc2)NC(=O)[C@@H](N)CSSC[C@@H](C(=O)O)NC(=O)[C@H](C)NC(=O)[C@H]([C@@H](C)O)NC(=O)[C@H](CCCCN)NC(=O)[C@@H](Cc2c[nH]c3ccccc23)NC1=O	> 10000 nM	–	> 1000 nM	> 1000 nM and 962 nM	> 10000 nM
C[C@@H](O)[C@@H]1NC(=O)[C@H](CCCCN)NC(=O)[C@@H](Cc2c[nH]c3ccccc23)NC(=O)N(C)[C@H](C(=O)c2ccccc2)NC(=O)[C@H](Cc2ccccc2)NC(=O)[C@@H](N)CSSC[C@@H](C(=O)O)NC(=O)[C@H](Cc2ccccc2)NC1=O (stereo in doubt)	> 10000 nM	153 nM	> 1000 nM	> 1000 nM	> 1000 nM

The next compounds have a lower IC50 [3] than those just listed; values first:

IC50 [1]	IC50 [2]	IC50 [3]	IC50 [4]	IC50 [5]	SMILES
> 1000 nM	5.2 nM	768 nM	460 nM	447 nM	C[C@@H](O)[C@@H]1NC(=O)[C@H](CCCCN)NC(=O)[C@@H](Cc2c[nH]c3ccccc23)NC(=O)N(C)[C@@H](C(=O)c2ccccc2)NC(=O)[C@H](Cc2ccccc2)NC(=O)[C@@H](N)CSSC[C@@H](C(=O)O)NC(=O)[C@H](Cc2ccccc2)NC1=O (stereo in doubt)
> 10000 nM	3.5 nM	668 nM	339 nM	664 nM	C[C@@H](O)[C@@H]1NC(=O)[C@H](CCCCN)NC(=O)[C@H]([C@@H](C)c2ccc3ccccc3c2)NC(=O)[C@H](Cc2ccc(O)cc2)NC(=O)[C@H](Cc2ccccc2)NC(=O)[C@H](N)CSSC[C@@H](C(=O)O)NC(=O)[C@H](Cc2ccccc2)NC1=O
–	2.8 nM	360 nM	194 nM	825 nM	C[C@@H](O)[C@@H]1NC(=O)[C@H](CCCCN)NC(=O)[C@H]([C@@H](C)c2ccc3ccccc3c2)NC(=O)[C@H](Cc2ccc(O)cc2)NC(=O)[C@H](Cc2ccccc2)NC(=O)[C@@H](N)CSSC[C@@H](C(=O)O)NC(=O)[C@H](Cc2ccccc2)NC1=O
410 nM	2.3 nM	18 nM	30 nM	18 nM	C[C@H](c1ccc2ccccc2c1)[C@@H]1NC(=O)[C@H](Cc2ccc(O)cc2)NC(=O)[C@H](Cc2ccccc2)NC(=O)[C@H](N)CSSC[C@@H](C(=O)O)NC(=O)[C@H](Cc2ccccc2)NC(=O)[C@H]([C@@H](C)O)NC(=O)[C@H](CCCCN)NC1=O
